High-throughput results from PubChem BioAssay.
Only some compounds are listed: those with a hit (about 4.9% of all), similar ones and a draw of the others.
STAT3 blocker: reduces IL-6 driven STAT3 reporter signal. U3A cells, IL-6 STAT3-luciferase reporter, luminescence; host cell line lacks STAT1. 190,000 compounds, 0.89% hits. inhibition, % at 5.5 µM;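 active = inhibition above the mean inhibition across all screened compounds plus 3 SD, cut at about 44% in these data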
NF-kB neuron act: NF-kB expression increase, human neuronal cells | 190,000 compounds, 1.6% hits | NF-kB reporter expression; stronger effect = higher value | fold change at 12.5 µM; in the data active = fold change above about 3.3
APP 5'UTR act: APP 5'UTR luciferase reporter activation; AID 1276; SH-SY5Y APP 5'UTR luciferase reporter, luminescence; zero percent = DMSO vehicle wells; activation, % at 2 µM; 190,000 compounds, 1% hits;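 active = activation above a set limit, based on mean plus 3 SD of controls, cut at about 140% in these data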
STAT3 activator: increases IL-6 driven STAT3 reporter signal. 190,000 compounds, 0.91% hits. U3A cells, IL-6 STAT3-luciferase reporter, luminescence; 100% = signal with IL-6 EC80 alone. activation (% of control), % at 5.6 µM;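 active = activation above the screen-wide mean of compound activation plus 3 SD, cut at about 130% in these data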
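Material: STAT3-luciferase reporter U3A cells; Probe or stimulus: IL-6 (33 ng/mL); Incubation: compound pre-incubation 1 h before IL-6, then 6 h stimulation at 37 °C; Technique: luminescence from STAT3-driven luciferase reporter; Evaluation: % activation versus median of IL-6-stimulated wells; Controls: IL-6-only high control.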
STAT1 inh: STAT1 signaling inhibition. inhibition, % at 5.5 µM. NIH 3T3 STAT1-luciferase reporter, IFN-gamma, luminescence. 200,000 compounds, 0.35% hits;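 active = inhibition above a set limit, the mean inhibition across all tested compounds plus 3 SD, cut at about 34% in these data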
STAT1 activator: increases IFN-gamma driven STAT1 reporter signal; NIH 3T3 STAT1-luciferase reporter, luminescence; 100% = IFN-gamma alone, no compound; activation (% of control), % at 5.5 µM; 200,000 compounds, 2.6% hits;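 active = activation above the screen-wide mean activation plus 3 SD, cut at about 130% in these data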
Large screens that a line does not name were inactive.

CCC(C)(C)NC(=O)C(OC(=O)c1cc2sccc2n1C)c1ccc(OC)cc1 (configuration not stated)	none
O=C1CN(C(=O)Cn2ncc(Cl)c(Cl)c2=O)c2ccccc2N1	none
C/C(NC(=O)c1ccccc1)=C1/C(=O)CC2C1C2(C)C (configuration not stated)	STAT1 activator 130
CCOc1ccc(/C=N/O)cc1	none
Cc1cc(=O)oc2cc(NC(=O)C3CCCC3)ccc12	none
O=C(Nc1ccc2c(c1)CCC2)c1cc2ccccc2o1	NF-kB neuron act 11, APP 5'UTR act 185, STAT1 activator 151
CN(C)CCNC(=O)c1cc2c(s1)-c1ccccc1OC2	none
O=C(NCc1ccco1)c1cc([N+](=O)[O-])ccc1N1CCOCC1	none
O=[N+]([O-])c1cc(/C=N/N2CCCCC2)ccc1Cl	STAT1 activator 132.5
CCOC(=O)c1sc(=NC(=O)c2cc(OC)c(OC)c(OC)c2)n(C)c1C	none
O=C(Nc1ncccc1Cl)c1ccc2c(c1)OCCO2	STAT1 activator 137.8
CC(=O)NNc1nc2ccccc2s1	none
CCOC(=O)c1sc(=NC(=O)c2ccccc2)n(C)c1C	NF-kB neuron act 6.71, APP 5'UTR act 180.5, STAT1 activator 137.8
Cc1cc(OC(=O)c2c(F)cc(F)cc2F)nc(C)n1	none
COc1cc(SC)ccc1C(=O)Nc1ccc(C)cc1	NF-kB neuron act 6.6, APP 5'UTR act 184, STAT1 activator 146
C=CCN1C(=O)N/C(=C/c2ccc(N3CCOCC3)o2)C1=O	none
CN1C(=O)CSc2ccc(NC(=O)N3CCc4ccccc43)cc21	none
Cn1nc(C(=O)OCC(=O)Nc2ccc3ccccc3c2)c2ccccc2c1=O	none
O=C(NCCc1ccccc1)c1cnc2sccn2c1=O	STAT1 activator 136
O=C(Nc1nnc(C(F)(F)F)s1)c1ccc(Br)s1	STAT3 blocker 46, STAT1 inh 42
Cc1ccc(NC(=O)Cn2nnc(C(=O)NCc3ccco3)c2N)cc1	none
O=C(Nc1ccccn1)c1ccc2c(c1)OCO2	none
CC(C)CCNC(=O)C(=O)Nc1ccccc1	STAT1 activator 129
O=C(NCC1CCCO1)c1ccc2c(=O)n(Cc3ccco3)c(SCC(=O)N3CCCC3)nc2c1 (configuration not stated)	STAT1 inh 35
Cc1ccc(NC(=O)/C(=C/c2cccs2)NC(=O)c2ccco2)cc1	none
COc1cc(/C=C(/C(=O)c2cccs2)c2nc3ccccc3[nH]2)ccc1O	NF-kB neuron act 4.5, STAT3 activator 136
O=C(NC1CCCCCC1)c1c(O)c2ccccc2[nH]c1=O	STAT1 activator 141
CCOC(=O)/C=C/c1cnn(-c2ccccc2)c1	STAT1 activator 138
COc1ccc2cc(/C=C/C(=O)c3ccco3)c(Cl)nc2c1	none
CC(C)CN(C(=O)COC(=O)Cc1c[nH]c2ccccc12)C1CCS(=O)(=O)C1 (configuration not stated)	STAT3 activator 133.4
CCOC(=O)c1ccc(-c2ccc(/C=C(\C#N)C(=O)NCC3CCCO3)o2)cc1 (configuration not stated)	STAT3 activator 135.5
Cc1nc(NCc2ccco2)c2c3c(sc2n1)CCC3	STAT3 activator 167, STAT1 activator 150
COc1ccc(CCNC(=O)CSc2nnc3ccccn23)cc1	none
Cn1cc(C(CC(=O)O)C(=O)O)c2ccccc21 (configuration not stated)	none
COc1ccc(/C=C2/CCc3ccccc3C2=O)cc1OC	NF-kB neuron act 3.4
COc1ccccc1NC(=O)CSc1nnc(-c2ccc(C)cc2)o1	APP 5'UTR act 180.7 (no result: NF-kB neuron act)
Cc1ccc(SCC(=O)Nc2cccc(-c3nnc(-c4ccco4)o3)c2)cc1	STAT1 activator 134.4
O=C(Nc1ncc(Cc2cccc(Cl)c2Cl)s1)C1CCCO1 (configuration not stated)	STAT1 activator 143.8
Cc1ccccc1C(=O)Nc1ccc(N2CCCC2)cc1	STAT1 activator 131
CCCC12CN3CC(C)(CN(C1)C3c1ccco1)C2=O (configuration not stated)	none
O=C(N/N=C/c1ccc(-c2ccccc2Cl)o1)c1ccccc1	STAT1 activator 137
CCN(CC)Cc1c(NC(=O)c2ccccc2)sc(C)c1C	STAT1 activator 134.2
O=[n+]1c2c(n([O-])c3c1CCC3)CCCC2	STAT3 activator 135.7
COc1ccc2c(c1)CCC1C2=NN(/C(C)=C\C(C)=O)C1c1ccc(F)cc1 (configuration not stated)	STAT1 activator 130
Cn1c(O)c(N=NC(=O)c2cc(-c3cccs3)nc3ccccc23)c2ccccc21	none
O=C(O)C1Cc2[nH]cnc2C(c2cccc([N+](=O)[O-])c2)N1 (configuration not stated)	none
COc1ccc(C(=O)n2nc(-c3ccccc3)nc2SC)cc1	none
COC(=O)/C(=C/c1ccco1)NC(=O)c1ccco1	none
Cc1csc(NC(=O)C2CCN(S(=O)(=O)c3ccccc3F)CC2)n1	none
O=C(O)c1ccc(-c2nc(-c3cccc(C(F)(F)F)c3)cs2)cc1	none
O=C(Nc1cccc2ncccc12)c1ccc2c(c1)OCCO2	none
COc1cccc(C(=O)C2CCCN(Cc3cccc(-n4nc(C)cc4C)c3)C2)c1 (configuration not stated)	none
COc1cccc(N2CCN(C(=O)CCCCCNc3nc(=S)[nH]c4ccccc34)CC2)c1	none
CC(=O)c1ccc(-c2ccc(C(=O)NC3CCCCCC3)o2)cc1	none
COc1cc(/C=N/Nc2nc3ccccc3[nH]2)ccc1O	none
Cc1ccc(C(=O)CCNc2ccccc2)o1	STAT1 activator 140
COc1ccc(-c2nc3nc(C)cc(C)n3n2)cc1	STAT1 activator 128.6 (no result: APP 5'UTR act)
Cc1cccc(NC(=O)c2c(O)c3cccc4c3n(c2=O)CC4)c1	STAT3 activator 158 (no result: NF-kB neuron act)
O=C1CC(c2ccc(F)cc2)Sc2ccccc2N1 (configuration not stated)	STAT3 activator 135
c1ccc(-c2csc3ncnc(N4CCc5ccccc5C4)c23)cc1	none
COc1ccc2c(c1OC)C(=O)N(c1cccc(C)c1)C2=O	STAT1 activator 136
Cc1cc(C)c(C(=O)CN2C(=O)NC3(CCCCCC3)C2=O)cc1C	none
CC(=O)NS(=O)(=O)c1ccc(NC(=O)c2ccc3c(c2)C(=O)N(CCC(C)C)C3=O)cc1	none
Cc1ccsc1C(=O)OCC(=O)Nc1sccc1C(N)=O	STAT1 activator 132.3
Cc1nn2cc(-c3ccc(-c4ccccc4)cc3)nc2s1	NF-kB neuron act 4.4
Cc1cc(C(=O)NCCc2ccccc2)ccc1[N+](=O)[O-]	STAT1 activator 134
O=C(NCCN1C(=O)C2C3C=CC(C3)C2C1=O)Nc1ccc(Br)cc1 (configuration not stated)	STAT1 activator 141.4 (no result: APP 5'UTR act)
O=C(NCCSc1ccccn1)c1ccc(Cl)cc1	NF-kB neuron act 6.09, APP 5'UTR act 208.6
CN1CCN(C(=O)c2ccc(-n3cccc3)cc2)CC1	none
